pIC50: −log10 of the molar value.
What was measured:
D(1A) dopamine receptor [1] = biological target: T1, D(1A) dopamine receptor (Rattus norvegicus, UniProt P18901); test: Binding affinity determined in radioreceptor binding assay by using [3H]SCH-23390 radioligand against dopamine receptor D1
How it was run: (§1)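 Rat striatal membranes from frozen tissue, washed and resuspended in 50 mM Tris-HCl with 120 mM NaCl, 5 mM KCl, 2 mM CaCl2, 1 mM MgCl2 (pH 7.4 at 37 °C). Competition binding used [3H]SCH-23390 for D1 and [3H]domperidone for D2. IC50 ± SEM from duplicate or triplicate determinations.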

D(2) dopamine receptor [2] = biological target: T2, D(2) dopamine receptor (Rattus norvegicus, UniProt P61169); test: Compound was tested for its binding affinity towards dopamine receptor D2 by using [3H]domperidone as radioligand; how it was run: as §1
[3] = biological target: Glutamate receptor ionotropic, NMDA 2C (Rattus norvegicus, UniProt Q00961); test: (§2) Compound was tested for its affinity towards PCP receptor in rat brain membrane [3H]MK-801 as radioligand; format: cell membranes
Rattus norvegicus = species on record: Rattus norvegicus; test: as §2
D(2) dopamine receptor [4] = biological target: T2, D(2) dopamine receptor; test: Compound was tested for its binding affinity towards Dopamine receptor D2 by using [3H]domperidone as radioligand
D(1A) dopamine receptor [5] = biological target: T1, D(1A) dopamine receptor; test: Binding affinity towards Dopamine receptor D1 in rat membranes using [3H]SCH-23390 as radioligand; format: cell membranes

T1 sequence (P18901 whole entry): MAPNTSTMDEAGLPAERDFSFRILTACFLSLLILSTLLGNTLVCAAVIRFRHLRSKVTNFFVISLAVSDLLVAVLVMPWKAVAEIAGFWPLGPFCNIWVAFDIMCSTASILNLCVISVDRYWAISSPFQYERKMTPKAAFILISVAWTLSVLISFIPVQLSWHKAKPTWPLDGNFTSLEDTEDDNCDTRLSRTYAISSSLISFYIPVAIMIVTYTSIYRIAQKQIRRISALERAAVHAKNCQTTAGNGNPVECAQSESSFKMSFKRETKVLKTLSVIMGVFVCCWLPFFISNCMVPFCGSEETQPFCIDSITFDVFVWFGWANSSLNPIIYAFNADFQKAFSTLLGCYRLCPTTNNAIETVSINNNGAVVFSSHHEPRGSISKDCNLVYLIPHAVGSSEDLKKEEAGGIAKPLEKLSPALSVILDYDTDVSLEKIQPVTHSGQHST
Glutamate receptor ionotropic, NMDA 2C, sequence (Q00961 whole entry): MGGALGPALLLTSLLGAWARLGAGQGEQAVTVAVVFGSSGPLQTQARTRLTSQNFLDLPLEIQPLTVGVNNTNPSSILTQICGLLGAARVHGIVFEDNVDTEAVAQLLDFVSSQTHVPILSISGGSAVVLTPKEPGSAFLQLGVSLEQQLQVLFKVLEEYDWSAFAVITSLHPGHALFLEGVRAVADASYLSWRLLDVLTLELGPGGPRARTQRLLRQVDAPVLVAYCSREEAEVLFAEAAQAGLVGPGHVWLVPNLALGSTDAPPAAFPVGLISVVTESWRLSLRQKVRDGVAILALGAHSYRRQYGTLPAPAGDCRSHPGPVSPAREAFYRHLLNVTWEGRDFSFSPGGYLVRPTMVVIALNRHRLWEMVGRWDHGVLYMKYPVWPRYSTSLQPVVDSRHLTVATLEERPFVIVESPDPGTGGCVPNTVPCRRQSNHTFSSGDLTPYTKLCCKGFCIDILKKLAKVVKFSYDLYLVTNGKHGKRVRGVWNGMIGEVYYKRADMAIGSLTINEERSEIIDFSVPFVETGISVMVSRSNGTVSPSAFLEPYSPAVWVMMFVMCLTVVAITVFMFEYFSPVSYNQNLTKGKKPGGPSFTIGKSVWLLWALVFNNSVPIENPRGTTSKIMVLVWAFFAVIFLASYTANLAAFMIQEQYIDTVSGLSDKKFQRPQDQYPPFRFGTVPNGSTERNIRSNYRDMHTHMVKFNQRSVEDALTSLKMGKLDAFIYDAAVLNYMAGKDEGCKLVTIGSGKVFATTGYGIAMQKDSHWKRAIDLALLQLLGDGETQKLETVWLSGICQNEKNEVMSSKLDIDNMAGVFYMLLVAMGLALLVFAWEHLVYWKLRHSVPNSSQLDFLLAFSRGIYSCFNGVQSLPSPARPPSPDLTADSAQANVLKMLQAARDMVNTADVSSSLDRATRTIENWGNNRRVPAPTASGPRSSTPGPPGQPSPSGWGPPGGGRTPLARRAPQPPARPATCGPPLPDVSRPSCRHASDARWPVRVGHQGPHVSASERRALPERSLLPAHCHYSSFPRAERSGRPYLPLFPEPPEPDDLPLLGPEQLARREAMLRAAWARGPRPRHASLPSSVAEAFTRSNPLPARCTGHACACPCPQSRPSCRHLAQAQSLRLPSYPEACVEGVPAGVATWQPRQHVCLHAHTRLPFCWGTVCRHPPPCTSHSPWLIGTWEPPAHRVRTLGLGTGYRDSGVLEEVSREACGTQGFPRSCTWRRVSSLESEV
T2 sequence (P61169 whole entry): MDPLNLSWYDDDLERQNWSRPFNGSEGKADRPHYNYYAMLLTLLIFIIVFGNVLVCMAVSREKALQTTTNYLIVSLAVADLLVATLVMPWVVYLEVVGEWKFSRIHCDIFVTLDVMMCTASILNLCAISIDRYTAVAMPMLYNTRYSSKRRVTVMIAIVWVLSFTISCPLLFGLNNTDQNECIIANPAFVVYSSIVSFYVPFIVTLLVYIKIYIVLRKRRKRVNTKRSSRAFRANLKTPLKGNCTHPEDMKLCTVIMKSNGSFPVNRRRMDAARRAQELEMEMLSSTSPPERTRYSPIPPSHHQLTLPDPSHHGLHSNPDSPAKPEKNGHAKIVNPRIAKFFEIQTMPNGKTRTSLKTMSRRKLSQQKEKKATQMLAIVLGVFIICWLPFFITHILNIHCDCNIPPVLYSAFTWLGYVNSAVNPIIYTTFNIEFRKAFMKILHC

Row | pIC50 (D(1A) dopamine receptor [1]) | pIC50 (D(2) dopamine receptor [2]) | SMILES | pIC50 [3] | pIC50 (Rattus norvegicus) | pIC50 (D(2) dopamine receptor [4]) | pIC50 (D(1A) dopamine receptor [5])
1 | < 5.00 | 6.68 | c1ccc(CCCCCN2CCC(c3ccccc3)CC2)cc1 | < 5.00 |  |  | 
2 |  |  | c1ccc(CCCCN2CCC(c3ccccc3)CC2)cc1 |  | < 5.00 | 6.78 | < 5.00
3 |  |  | c1ccc(CCCN2CCC(c3ccccc3)CC2)cc1 | < 5.00 |  | 6.47 | < 5.00
4 |  | 7.35 | c1ccc(CCCCN2CCN(c3ccccc3)CC2)cc1 | < 5.00 |  |  | 5.55
5 |  |  | OC1(c2ccccc2)CCN(CCCc2ccccc2)CC1 |  | < 5.00 | 5.90 | < 5.00

Row | SMILES | pIC50 (D(1A) dopamine receptor [1]) | pIC50 (D(2) dopamine receptor [2]) | pIC50 [3] | pIC50 (Rattus norvegicus) | pIC50 (D(2) dopamine receptor [4]) | pIC50 (D(1A) dopamine receptor [5])
6 | c1ccc(N2CCN(CCCc3ccc4ccccc4c3)CC2)cc1 |  | 6.80 | < 5.00 |  |  | 
